Assay results as given in ChEMBL document CHEMBL2086369, “Design, synthesis, and pharmacological characterization of indol-3-ylacetamides, indol-3-yloxoacetamides, and indol-3-ylcarboxamides: potent and selective CB2 cannabinoid receptor inverse agonists” (J Med Chem, 2012).
Calls of active or inactive are those of the source. No cut-off for these calls is given here.

Legend:
Homo sapiens = organism: Homo sapiens; test: Selectivity index, ratio of Ki for human recombinant CB1 receptor to Ki for human recombinant CB2 receptor
Cannabinoid receptor 2 [1] = biological target: T1, Cannabinoid receptor 2 (Homo sapiens, UniProt P34972); test: Displacement of [3H]CP-55,940 from human recombinant CB2 receptor transfected in HEK cells; type: cell-based, HEK293
Cannabinoid receptor 1 = Cannabinoid receptor 1 (Homo sapiens, UniProt P21554); test: biochemical; type: cell-based, HEK293
Cannabinoid receptor 2 [2] = biological target: T1, Cannabinoid receptor 2; details: CHO, 10 uM
Cannabinoid receptor 2 [3] = biological target: T1, Cannabinoid receptor 2; details: CHO, 1 uM
Mus musculus [4] = test: Analgesic activity in ip dosed mouse assessed as reduction of formalin-induced inflammatory pain administered 15 mins before formalin challenge measured for 15 to 60 mins; type: functional, organism-based
Summary of the method: (§1)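 Mice (n = 8−10 per group) got compound ip (1 or 3 mg/kg) or vehicle 15 min before formalin (1.25% in saline, 30 μL) into the dorsal hindpaw. Where used, COR167 (1 mg/kg, ip) was given 5 min before compound. Time spent licking plus elevating the paw was scored every 5 min over phase 1 (0−7 min) and phase 2 (15−60 min). Mean ± SEM; ANOVA with Dunnett's test.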

Cannabinoid receptor 2 [5] = biological target: T1, Cannabinoid receptor 2; test: Inverse agonist activity at human CB2 receptor expressed in CHO cells assessed as increase of forskolin-induced cAMP level at 1 uM by scintillation counting; type: functional, cell-based
Summary of the method: (§2)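 CHO cells expressing human CB2, trypsinized, 1 × 10⁶ cells per assay in HEPES-buffered saline with glucose, pH 7.4, 37 °C. Preincubated 10 min with 0.5 mM Ro 20-1724. Compound tested with 1 μM forskolin. Stopped with cold 6% TCA, ether-extracted, cAMP measured by [³H]cAMP competition binding to adrenal binding protein with scintillation counting. Given as % cAMP increase; means of ≥4 experiments in duplicate.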

Mus musculus [6] = test: Analgesic activity in mouse assessed as reduction of formalin-induced inflammatory pain at 1 mg/kg, ip administered 15 mins before formalin challenge measured for 15 to 60 mins in presence of CB2 agonist COR167; type: functional, organism-based; design: dose 1 mg/kg; summary of the method: as §1
Cannabinoid receptor 2 [7] = biological target: T1, Cannabinoid receptor 2; test: Inverse agonist activity at human CB2 receptor expressed in CHO cells assessed as increase of forskolin-induced cAMP level at 10 uM by scintillation counting; type: functional, cell-based; summary of the method: as §2
Mus musculus [8] = test: Antinociceptive activity in mouse assessed as reduction of formalin-induced nocifensive response at 1 to 3 mg/kg, ip administered 15 mins before formalin challenge measured for 0 to 7 mins; type: functional, organism-based; summary of the method: as §1
Mus musculus [9] = test: Antinociceptive activity in mouse assessed as reduction of formalin-induced nocifensive response at 1 mg/kg, ip administered 15 mins before formalin challenge measured for 0 to 7 mins in presence of CB2 agonist COR167; type: functional, organism-based; design: dose 1 mg/kg; summary of the method: as §1

T1 sequence (P34972 whole entry): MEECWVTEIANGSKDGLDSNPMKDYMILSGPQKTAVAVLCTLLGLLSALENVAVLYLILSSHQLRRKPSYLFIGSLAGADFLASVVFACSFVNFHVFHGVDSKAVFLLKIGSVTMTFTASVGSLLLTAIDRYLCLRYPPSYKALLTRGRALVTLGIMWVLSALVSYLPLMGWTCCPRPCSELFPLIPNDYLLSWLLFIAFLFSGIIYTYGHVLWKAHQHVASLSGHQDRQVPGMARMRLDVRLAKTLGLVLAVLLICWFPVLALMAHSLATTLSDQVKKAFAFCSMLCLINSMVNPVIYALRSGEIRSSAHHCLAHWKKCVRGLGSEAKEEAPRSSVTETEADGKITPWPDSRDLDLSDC
Sequence of Cannabinoid receptor 1 (P21554 whole entry): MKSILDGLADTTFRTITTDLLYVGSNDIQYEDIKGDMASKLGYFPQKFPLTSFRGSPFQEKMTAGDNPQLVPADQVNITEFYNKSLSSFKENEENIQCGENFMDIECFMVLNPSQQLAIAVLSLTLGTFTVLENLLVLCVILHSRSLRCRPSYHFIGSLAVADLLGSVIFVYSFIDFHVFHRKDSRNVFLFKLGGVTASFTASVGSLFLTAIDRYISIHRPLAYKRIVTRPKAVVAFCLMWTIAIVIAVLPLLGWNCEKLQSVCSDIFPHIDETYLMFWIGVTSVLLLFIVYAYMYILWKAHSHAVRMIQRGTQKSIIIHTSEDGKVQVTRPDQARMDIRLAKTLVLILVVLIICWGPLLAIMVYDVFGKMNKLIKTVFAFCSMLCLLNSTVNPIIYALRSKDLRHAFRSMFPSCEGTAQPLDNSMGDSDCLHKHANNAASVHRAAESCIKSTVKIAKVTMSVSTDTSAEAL

Compound | Ratio Ki (Homo sapiens) | Ki (Cannabinoid receptor 2 [1]) | Ki (Cannabinoid receptor 1) | also measured
C=CCn1cc(C(=O)C(=O)NC23CC4CC(CC(C4)C2)C3)c2cc(-c3ccccc3)ccc21 | 154 | 25.4 nM | 3920 nM | –
CCCCCn1cc(CC(=O)NC23CC4CC(CC(C4)C2)C3)c2cc(-c3ccco3)ccc21 | 15.1 | 110 nM | 1660 nM | –
CCCC(C)(C)c1ccc2c(c1)OC(C)(C)[C@@H]1CC=C(C)C[C@@H]21 | – | – | – | inhibition (Cannabinoid receptor 2 [2]): 94%; inhibition (Cannabinoid receptor 2 [3]): 87%
O=C(Cc1c[nH]c2ccc(-c3ccccc3)cc12)NC12CC3CC(CC(C3)C1)C2 | > 141 | 70.8 nM | > 10000 nM | –
CCCCCn1cc(CC(=O)NC23CC4CC(CC(C4)C2)C3)c2cc(-c3ccccc3)ccc21 | 34 | 70 nM | 2380 nM | –
CCCCCn1cc(C(=O)C(=O)NC23CC4CC(CC(C4)C2)C3)c2cc(-c3ccco3)ccc21 | 932 | 0.37 nM | 345 nM | Activity (Mus musculus [4]): Dose-dependent effect; Activity (Cannabinoid receptor 2 [5]): 138%; Activity (Mus musculus [6]): Active; Activity (Cannabinoid receptor 2 [7]): 163%; Activity (Mus musculus [8]): inactive; Activity (Mus musculus [9]): Active
CCCn1cc(CC(=O)NC23CC4CC(CC(C4)C2)C3)c2cc(-c3ccccc3)ccc21 | 128 | 11.8 nM | 1510 nM | –
C=CCCn1cc(CC(=O)NC23CC4CC(CC(C4)C2)C3)c2cc(-c3ccccc3)ccc21 | 103 | 17.8 nM | 1830 nM | –
CCCCCn1cc(C(=O)NC23CC4CC(CC(C4)C2)C3)c2ccc(-c3ccccc3)cc21 | 0.6 | 3.52 nM | 2.03 nM | –
C=CCn1cc(CC(=O)NC23CC4CC(CC(C4)C2)C3)c2cc(Br)ccc21 | > 9 | 1090 nM | > 10000 nM | –
CCCCCn1cc(C(=O)C(=O)NC23CC4CC(CC(C4)C2)C3)c2cc(-c3ccccc3)ccc21 | > 787 | 12.7 nM | > 10000 nM | Activity (Cannabinoid receptor 2 [5]): 55%; Activity (Cannabinoid receptor 2 [7]): 70%
C=CCn1cc(C(=O)NC23CC4CC(CC(C4)C2)C3)c2cc(-c3ccc(O)cc3)ccc21 | > 450 | 22.2 nM | > 10000 nM | Activity (Cannabinoid receptor 2 [5]): 51%; Activity (Cannabinoid receptor 2 [7]): 68%
CCCCCn1cc(C(=O)C(=O)NC2CCCCC2)c2cc(-c3ccccc3)ccc21 | > 892 | 11.2 nM | > 10000 nM | –
CCCCn1cc(CC(=O)NC23CC4CC(CC(C4)C2)C3)c2cc(-c3ccccc3)ccc21 | > 487 | 20.5 nM | > 10000 nM | –
CCCCCn1cc(C(=O)NC23CC4CC(CC(C4)C2)C3)c2cc(-c3ccco3)ccc21 | 138 | 2.48 nM | 342 nM | Activity (Mus musculus [4]): Dose-dependent effect; Activity (Cannabinoid receptor 2 [5]): 93%; Activity (Mus musculus [6]): inactive; Activity (Cannabinoid receptor 2 [7]): 110%; Activity (Mus musculus [8]): inactive; Activity (Mus musculus [9]): inactive
Cn1cc(CC(=O)NC23CC4CC(CC(C4)C2)C3)c2cc(-c3ccccc3)ccc21 | 5 | 98 nM | 488 nM | –
CCCCCn1cc(C(=O)NC23CC4CC(CC(C4)C2)C3)c2cc(-c3cccs3)ccc21 | 568 | 6.37 nM | 3620 nM | Activity (Cannabinoid receptor 2 [5]): 106%; Activity (Cannabinoid receptor 2 [7]): 135%
C=CCn1cc(C(=O)NC23CC4CC(CC(C4)C2)C3)c2cc(-c3ccco3)ccc21 | 488 | 5.73 nM | 2790 nM | –
CCn1cc(CC(=O)NC23CC4CC(CC(C4)C2)C3)c2cc(-c3ccccc3)ccc21 | 10.4 | 67 nM | 698 nM | –
C=CCn1cc(CC(=O)NC23CC4CC(CC(C4)C2)C3)c2cc(-c3ccccc3)ccc21 | 10.6 | 50 nM | 530 nM | Activity (Cannabinoid receptor 2 [5]): 67%; Activity (Cannabinoid receptor 2 [7]): 88%
C=CCn1cc(C(=O)NC23CC4CC(CC(C4)C2)C3)c2cc(-c3ccccc3)ccc21 | 26.5 | 1.82 nM | 48.2 nM | –
O=C(Cc1cn(Cc2ccccc2)c2ccc(-c3ccccc3)cc12)NC12CC3CC(CC(C3)C1)C2 | > 52 | 189 nM | > 10000 nM | –
C=CCn1cc(CC(=O)NC23CC4CC(CC(C4)C2)C3)c2cc(-c3ccco3)ccc21 | 11.2 | 50 nM | 560 nM | –
C=CCn1cc(CC(=O)NC2CCCCCC2)c2cc(-c3ccco3)ccc21 | > 26 | 377 nM | > 10000 nM | –
CCCCCn1cc(CC(=O)NC23CC4CC(CC(C4)C2)C3)c2cc(Br)ccc21 | 32.4 | 170 nM | 5510 nM | –
CCCCCn1cc(C(=O)NC23CC4CC(CC(C4)C2)C3)c2cc(-c3ccccc3)ccc21 | 90.7 | 11.6 nM | 1050 nM | –
C=CCn1cc(CC(=O)NC2CCCCC2)c2cc(OCc3cccc(OC)c3)ccc21 | > 25 | 400 nM | > 10000 nM | –
CCCCCn1cc(C(=O)NC23CC4CC(CC(C4)C2)C3)c(=O)c2cc(-c3ccco3)ccc21 | – | – | > 10000 nM | –
C=CCn1cc(C(=O)C(=O)NC23CC4CC(CC(C4)C2)C3)c2cc(-c3ccco3)ccc21 | 351 | 10.3 nM | 3620 nM | Activity (Cannabinoid receptor 2 [5]): 62%; Activity (Cannabinoid receptor 2 [7]): 75%
